This note sets out measurements from ChEMBL document CHEMBL4028848, “Discovery of N-{4-[5-(4-Fluorophenyl)-3-methyl-2-methylsulfanyl-3H-imidazol-4-yl]-pyridin-2-yl}-acetamide (CBS-3595), a Dual p38α MAPK/PDE-4 Inhibitor with Activity against TNFα-Related Diseases” (J Med Chem, 2017).

Data set [1] in a line: Drug level in cynomolgus monkey liver microsomes treated with CBS-3595 at 10 to 100 uM. The class given is ADME, Macaca fascicularis, microsome. In short, it runs like this:
(§1)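 Test compound incubated at 10, 30 and 100 μM with liver microsomes from rat, Cynomolgus monkey or human, and metabolites monitored.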
(Microsomes from liver hold many membrane-bound enzymes, among them those of drug oxidation.)

For a further data set, the system named is Liver. Briefly: Drug level in human liver microsomes treated with CBS-3595 at 10 to 100 uM. The data set is classed as ADME, microsome. In short, it runs like this:
as §1

Data set [2] has as its target Rho-associated protein kinase 2 (Homo sapiens) (UniProt O75116). Briefly: Inhibition of ROCK-2 (unknown origin) at 10 uM.
The test system of data set [3] is Mus musculus. Briefly: In vivo inhibition of P38 MAPKalpha in BALB/c mouse assessed as decrease in LPS/GalN-stimulated TNFalpha level in plasma at 10 mg/kg, po administered via gavage pretreated for 1 hr followed by LPS/GalN addition measured after 1.5 hrs relative to control. The class given is functional. In short, it runs like this: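 Male BALB/c mice, n = 6/group, given 3, 10 or 30 mg/kg orally by gavage 1 h before i.p. D-GalN (500 mg/kg) plus LPS (1.5 μg/kg). Blood was taken by cardiac puncture and plasma TNFα measured against a vehicle-only control.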

Data set [4] can be described thus: AUC (0 to t) in mongrel dog at 30 mg/kg, po by LC-MS/MS analysis. The data set is classed as ADME, organism-based, Canis lupus familiaris. The settings on record: in vivo. An outline of the steps:
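Two mongrel dogs received a single oral dose of 30 mg/kg. Blood was sampled from 0.25 to 24 h and plasma parent concentrations were determined.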

Data set [5] concerns Mus musculus. Briefly: Antiarthritic activity in human TNF transgenic mouse model assessed as reduction in cartilage damage at 20 to 50 mg/kg/day, po for 10 weeks. The data set is classed as functional, organism-based. In short, it runs like this:
(§2)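 Heterozygous human TNF transgenic mice (8 per group) were dosed orally for ten weeks with 20 or 50 mg/kg/day as a methylcellulose suspension, alongside vehicle and infliximab i.p. controls. Joint swelling and grip strength were scored weekly, and hind paws were examined histologically at the end.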

For the next data set, the system named is Salmonella typhimurium. Briefly: Genotoxicity in Salmonella typhimurium in presence of S9 fraction by Ames test. The data set is classed as toxicity. The settings on record: salmonella enterica subsp. enterica serovar typhimurium. In short, it runs like this:
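Bacterial reverse mutation (Ames) test in S. typhimurium and E. coli strains, run with and without S9 mix.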
A general note: In the Ames test, an excess of revertant colonies over the control signals mutagenicity.

A short description of data set [6]: Drug uptake in LPS-stimulated female Lewis rat serum at 10 mg/kg, po pretreated for 1 hrs followed by LPS addition measured after 1.5 hrs post dose. The class given is ADME, organism-based. The settings on record: read-out: Drug uptake. In short, it runs like this:
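Female Lewis rats, n = 8/group, dosed orally at 10 mg/kg at 1, 3 or 5 h before LPS challenge. Serum aliquots taken 1.5 h after LPS were used to measure drug concentration.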

Data set [7] has as its system Cynomolgus monkey. Briefly: Toxicity in cynomolgus monkey assessed as whitish vomiting at 6 to 20 mg/kg, po. The class given is organism-based, Macaca fascicularis. The conditions noted are these: in vivo.
Data set [8] in a line: Drug excretion in human urine at 10 to 50 mg, po administered as single dose up to 36 hrs. The conditions noted are these: read-out: Drug excretion. The class given is ADME, organism-based. An outline of the steps:
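Healthy subjects, single oral dose. Urine collected at 0–6, 6–12, 12–24 and 24–36 h post dose and analysed for parent and metabolite. Excreted amount expressed relative to administered dose.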

For data set [9], the system named is Cynomolgus monkey. Briefly: In vivo inhibition of P38 MAPKalpha in po dosed cynomolgus monkey assessed as decrease in TNFalpha level in LPS-stimulated whole blood pretreated for 4 weeks followed by ex vivo LPS addition measured on day 27. The data set is classed as functional, organism-based. The settings on record: Macaca fascicularis.
Data set [10] relates to Cynomolgus monkey. Briefly: Toxicity in cynomolgus monkey assessed as death at 6 to 20 mg/kg followed by after 1 week high dose treatment of 25 mg/kg at 1 week post first dose for 28 days followed by 2 weeks off without dosing. The class given is organism-based, Macaca fascicularis. The conditions noted are these: in vivo. In short, it runs like this: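 Cynomolgus monkeys, 32 in total, 3–5 per group. Dosed for 28 days with vehicle or 6, 12 or 20 mg/kg; the high dose was raised to 25 mg/kg/day after 1 week. Two males and two females from the control and high-dose groups were followed through a further 2-week treatment-free period. Deaths and clinical signs recorded.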

Data set [11] relates to Mus musculus. Briefly: Antiarthritic activity in human TNF transgenic mouse model assessed as reduction in synovitis at 20 to 50 mg/kg/day, po for 10 weeks. The class given is functional, organism-based. In short, it runs like this: as §2
Data set [12] has as its system Cynomolgus monkey. Briefly: In vivo inhibition of P38 MAPKalpha in cynomolgus monkey assessed as decrease in TNFalpha level in LPS-stimulated whole blood at 12 mg/kg, po pretreated followed by LPS addition measured after 1 day relative to control. The data set is classed as functional. The settings on record: Macaca fascicularis. In short, it runs like this:
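Cynomolgus monkeys were dosed orally, then whole blood was stimulated ex vivo with LPS. TNFα release was compared with vehicle-dosed animals.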

Data set [13] concerns the target CDK3/Cyclin E (Homo sapiens) (UniProt P24864+Q00526). Briefly: Inhibition of CDK3/cyclinE (unknown origin) at 10 uM relative to control. The data set is classed as protein-complex assay.
Another data set relates to Lymphocyte. Briefly: Clastogenicity in human lymphocytes in presence of S9 fraction by microneucleus test. The data set is classed as toxicity, cell-based. An outline of the steps: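 Cytogenetic clastogenicity assay in cultured human lymphocytes, run with and without S9 mix.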
The next data set has as its system Saccharomyces cerevisiae. Briefly: Inhibition of yeast CK1 at 10 uM relative to control.

Calls of active or inactive are those of the source. The rule behind the calls is not given here.

Sequence of CDK3/Cyclin E (Homo sapiens) (P24864 whole entry, looked up): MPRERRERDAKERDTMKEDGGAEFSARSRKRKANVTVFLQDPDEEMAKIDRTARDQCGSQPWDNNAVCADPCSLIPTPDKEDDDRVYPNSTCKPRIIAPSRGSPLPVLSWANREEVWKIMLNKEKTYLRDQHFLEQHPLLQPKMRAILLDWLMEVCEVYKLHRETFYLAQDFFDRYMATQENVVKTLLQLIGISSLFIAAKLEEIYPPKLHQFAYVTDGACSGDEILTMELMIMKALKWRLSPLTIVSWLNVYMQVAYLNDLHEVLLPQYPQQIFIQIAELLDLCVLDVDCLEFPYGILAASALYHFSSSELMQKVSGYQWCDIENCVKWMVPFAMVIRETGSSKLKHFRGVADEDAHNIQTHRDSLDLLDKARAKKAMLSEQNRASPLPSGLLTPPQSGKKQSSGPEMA
Sequence of CDK3/Cyclin E (Homo sapiens) (Q00526 whole entry, looked up): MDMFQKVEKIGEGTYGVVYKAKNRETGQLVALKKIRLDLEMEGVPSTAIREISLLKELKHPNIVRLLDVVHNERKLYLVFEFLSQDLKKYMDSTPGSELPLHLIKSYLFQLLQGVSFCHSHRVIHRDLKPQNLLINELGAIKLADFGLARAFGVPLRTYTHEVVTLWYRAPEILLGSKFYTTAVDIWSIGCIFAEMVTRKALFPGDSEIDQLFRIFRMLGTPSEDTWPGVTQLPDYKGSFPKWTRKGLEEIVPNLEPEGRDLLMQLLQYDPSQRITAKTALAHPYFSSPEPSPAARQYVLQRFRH
Sequence of Rho-associated protein kinase 2 (Homo sapiens) (O75116 whole entry, looked up): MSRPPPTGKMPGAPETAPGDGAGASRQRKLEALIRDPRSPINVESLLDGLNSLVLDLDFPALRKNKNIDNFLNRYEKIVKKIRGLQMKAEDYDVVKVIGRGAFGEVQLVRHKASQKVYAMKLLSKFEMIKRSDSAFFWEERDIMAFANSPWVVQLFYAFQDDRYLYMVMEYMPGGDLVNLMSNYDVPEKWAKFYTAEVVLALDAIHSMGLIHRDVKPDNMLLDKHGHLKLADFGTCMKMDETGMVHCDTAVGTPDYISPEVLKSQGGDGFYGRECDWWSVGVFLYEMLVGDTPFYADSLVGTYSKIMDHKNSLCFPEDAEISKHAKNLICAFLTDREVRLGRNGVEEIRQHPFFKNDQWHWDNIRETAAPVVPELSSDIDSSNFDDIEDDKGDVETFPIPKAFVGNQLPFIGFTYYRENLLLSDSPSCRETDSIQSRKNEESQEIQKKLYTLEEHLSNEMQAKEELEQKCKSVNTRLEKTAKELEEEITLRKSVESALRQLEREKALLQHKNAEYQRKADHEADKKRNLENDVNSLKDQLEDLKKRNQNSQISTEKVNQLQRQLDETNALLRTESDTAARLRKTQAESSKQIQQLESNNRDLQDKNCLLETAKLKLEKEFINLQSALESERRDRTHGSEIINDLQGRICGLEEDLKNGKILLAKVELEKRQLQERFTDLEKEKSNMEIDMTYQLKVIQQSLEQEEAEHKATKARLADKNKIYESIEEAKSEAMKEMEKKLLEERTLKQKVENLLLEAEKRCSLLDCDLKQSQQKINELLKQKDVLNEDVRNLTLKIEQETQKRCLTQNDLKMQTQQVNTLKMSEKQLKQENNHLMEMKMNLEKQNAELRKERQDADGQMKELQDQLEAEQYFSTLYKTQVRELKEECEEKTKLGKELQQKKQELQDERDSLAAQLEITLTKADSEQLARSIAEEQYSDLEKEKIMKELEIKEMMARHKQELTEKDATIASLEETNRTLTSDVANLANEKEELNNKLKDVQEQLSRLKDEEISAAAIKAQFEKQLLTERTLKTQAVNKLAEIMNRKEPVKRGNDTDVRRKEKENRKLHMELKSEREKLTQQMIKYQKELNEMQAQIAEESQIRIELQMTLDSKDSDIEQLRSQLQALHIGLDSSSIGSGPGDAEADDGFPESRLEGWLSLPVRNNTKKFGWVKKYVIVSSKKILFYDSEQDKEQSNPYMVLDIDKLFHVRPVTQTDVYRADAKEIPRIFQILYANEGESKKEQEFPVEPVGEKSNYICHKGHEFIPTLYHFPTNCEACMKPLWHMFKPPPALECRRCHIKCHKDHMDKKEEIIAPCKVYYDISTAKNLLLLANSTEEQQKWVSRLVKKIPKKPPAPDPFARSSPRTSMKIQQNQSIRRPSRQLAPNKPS

Regarding `Cn1c([S+](C)[O-])nc(-c2ccc(F)cc2)c1-c1ccnc(N)c1` (configuration not stated), the Drug metabolism result (in data set [1]; in the data set with Liver) was “Metabolite_Detected” throughout. Besides, the inhibition entry in data set [2] is “inactive”.
On to `CC(=O)Nc1cc(-c2c(-c3ccc(F)cc3)nc([S+](C)[O-])n2C)ccn1` (configuration not stated), for which, in the data set with Mus musculus [3], the inhibition in vivo at 10 mg/kg was found to be 84%. Also, the AUC(0-t) in data set [4] worked out at 95 µM·h. In addition, the outcome in the data set with Mus musculus [5] and in the data set on Mus musculus [11] was Active. Also, the Activity entry is listed as “Non-Toxic” in the data set on Salmonella typhimurium, “Toxic” in the data set on Cynomolgus monkey [7], “Non-Toxic” in the data set on Cynomolgus monkey [10] and “Non-Toxic” in the data set on Lymphocyte. For the same compound, the concentration at 1.5 h in [6] was 237 ng/mL. The dose excreted at 36 h in [8] is 6%. Besides, the inhibition entry in the data set with Cynomolgus monkey [9] was “Dose-dependent effect”; in data set [13], 55%; with Saccharomyces cerevisiae, 97%. Further, the inhibition in vivo at 12 mg/kg with Cynomolgus monkey [12] amounted to 50%.

For orientation: inhibition means the drop in the measured response relative to a control, in per cent. One may read the inhibition in vivo as the drop in the measured response relative to a control, in per cent. One may read the AUC(0-t) as the area under the concentration-time curve up to a stated or last time point.
